Calls of active or inactive are those of the source. The calls are words filed in the database; no cut-off is given here.
How the values were obtained:
MDA-MB-231 = assay: Cytotoxicity against human MDA-MB-231 cells after 4 days XTT assay; assay type: functional, cell-based; details: MDA-MB-231, 96 h
In short: (§1)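 XTT assay with four-day drug treatment. Cells were plated one day before dosing and drug was added on day 2. XTT was read on day 5 after drug addition by absorbance at 595 nm. Absorbance was converted to percent survival against mock-treated cells to give dose-dependent cytotoxicity. Triplicate sets. HeLa, MDA-MB231 and MDA-MB468 were maintained in DMEM with 10% FBS.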

MDA-MB-468 = assay: Cytotoxicity against human MDA-MB-468 cells after 4 days by XTT assay; assay type: functional, cell-based; details: MDA-MB-468, 96 h; in short: as §1
HeLa [1] = assay: Cytotoxicity against human HeLa cells after 4 days by XTT assay; assay type: functional, cell-based; details: 96 h; in short: as §1
K562 = assay: Cytotoxicity against human K562 cells after 4 days by XTT assay; assay type: functional, cell-based; details: K562, 96 h
[2] = target: T1, Serine/threonine-protein kinase Nek2 (Homo sapiens) (UniProt P51955); assay: Binding affinity to NeK2 in human HeLa cell extract by affinity pulldown assay; assay type: cell-free
T1 sequence (whole entry): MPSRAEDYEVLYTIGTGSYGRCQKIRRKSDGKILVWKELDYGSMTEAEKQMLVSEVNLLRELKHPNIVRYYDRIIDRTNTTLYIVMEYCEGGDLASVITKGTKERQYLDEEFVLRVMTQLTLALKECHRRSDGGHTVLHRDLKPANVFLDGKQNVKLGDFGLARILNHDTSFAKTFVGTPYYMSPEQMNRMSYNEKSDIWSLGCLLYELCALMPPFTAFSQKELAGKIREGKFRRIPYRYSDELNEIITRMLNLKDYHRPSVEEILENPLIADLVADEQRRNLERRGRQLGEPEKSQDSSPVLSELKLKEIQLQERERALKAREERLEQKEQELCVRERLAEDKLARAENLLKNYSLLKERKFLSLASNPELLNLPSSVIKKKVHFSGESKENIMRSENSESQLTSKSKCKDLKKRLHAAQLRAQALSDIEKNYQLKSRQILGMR
In short: (§2)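 Compounds were conjugated to affi-gel matrix. HeLa cell extract was incubated with control or compound-conjugated matrices and the precipitates were washed thoroughly. Bound proteins were resolved by SDS-PAGE and Western blotted for Hec1 and Nek2. Whole cell extract served as input, in duplicates.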

[3] = target: T2, Kinetochore protein NDC80 homolog (Homo sapiens) (UniProt O14777); assay: Binding affinity to Hec1 in human HeLa cell extract by affinity pulldown assay; assay type: cell-free; in short: as §2
T2 sequence (whole entry): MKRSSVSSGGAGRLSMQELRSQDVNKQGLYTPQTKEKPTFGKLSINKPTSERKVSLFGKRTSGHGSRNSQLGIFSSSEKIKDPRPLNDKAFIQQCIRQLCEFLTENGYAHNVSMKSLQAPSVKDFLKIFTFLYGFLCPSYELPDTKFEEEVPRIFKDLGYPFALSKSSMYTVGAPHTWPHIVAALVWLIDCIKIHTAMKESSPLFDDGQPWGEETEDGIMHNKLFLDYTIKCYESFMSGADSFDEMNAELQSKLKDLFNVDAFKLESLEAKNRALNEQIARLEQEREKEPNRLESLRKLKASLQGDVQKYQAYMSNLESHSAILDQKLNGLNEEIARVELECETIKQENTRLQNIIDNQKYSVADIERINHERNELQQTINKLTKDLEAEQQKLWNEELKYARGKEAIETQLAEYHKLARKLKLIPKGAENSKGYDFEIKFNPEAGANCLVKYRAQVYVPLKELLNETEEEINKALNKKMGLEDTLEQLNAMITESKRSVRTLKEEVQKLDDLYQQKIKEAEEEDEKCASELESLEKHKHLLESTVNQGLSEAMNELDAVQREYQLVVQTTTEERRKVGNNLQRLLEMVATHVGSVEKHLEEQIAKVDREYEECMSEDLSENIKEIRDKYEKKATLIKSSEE

HeLa [4] = assay: Anticancer activity against human HeLa cells assessed as reduction of Nek2 level at 25 uM by Western blot assay; assay type: functional, cell-based
HeLa [5] = assay: Cell cycle arrest in human HeLa cells assessed as accumulation at subG1 phase at 2.5 uM after 72 hrs by FACS analysis; assay type: functional
In short: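 HeLa cells were treated with compound at 2.5 μM, with buffer as mock control. Phase contrast images were taken at various time points to assess dying-cell morphology such as membrane bubbling. Cell cycle profiling was done by FACS at 72 h.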

SMILES: Cc1ccc(-c2csc(NC(=S)c3ccccc3)n2)c(C)c1
- IC50 (MDA-MB-231): 21.1 µM
- IC50 (MDA-MB-468): 19.6 µM
- IC50 (HeLa [1]): 18.6 µM
- IC50 (K562): 22.9 µM

SMILES: COc1cc(C)cc(C)c1-c1csc(NC(=O)c2ccccc2)n1
- IC50 (MDA-MB-231): 7.2 µM
- IC50 (MDA-MB-468): 10.7 µM
- IC50 (HeLa [1]): 10.6 µM
- IC50 (K562): 7.3 µM

SMILES: Cc1ccc(-c2csc(N)n2)c(C)c1
- IC50 (MDA-MB-231): > 40 µM
- IC50 (MDA-MB-468): > 40 µM
- IC50 (HeLa [1]): > 40 µM
- IC50 (K562): > 40 µM

SMILES: COc1ccc(C(=O)Nc2nc(-c3ccc(C)cc3C)cs2)c(OC)c1
- IC50 (MDA-MB-231): 23.4 µM
- IC50 (MDA-MB-468): > 40 µM
- IC50 (HeLa [1]): > 40 µM
- IC50 (K562): > 40 µM

SMILES: Cc1ccc(-c2csc(NC(=O)c3cncn3C)n2)c(C)c1
- IC50 (MDA-MB-231): > 25 µM
- IC50 (MDA-MB-468): > 25 µM
- IC50 (HeLa [1]): > 25 µM
- IC50 (K562): > 25 µM

SMILES: Cc1cc(C)c(-c2csc(NC(=O)c3cncn3C)n2)c(C)c1
- IC50 (MDA-MB-231): 6.8 µM
- IC50 (MDA-MB-468): 10.7 µM
- IC50 (HeLa [1]): 11.2 µM
- IC50 (K562): 10.1 µM

SMILES: Cc1ccc(-c2csc(NS(=O)(=O)Cc3ccccc3)n2)c(C)c1
- IC50 (MDA-MB-231): > 40 µM
- IC50 (MDA-MB-468): > 40 µM
- IC50 (HeLa [1]): > 40 µM
- IC50 (K562): > 40 µM

SMILES: Cc1cc(C)c(-c2csc(N(CC(=O)O)C(=O)c3ccccc3)n2)c(C)c1
- IC50 (MDA-MB-231): > 40 µM
- IC50 (MDA-MB-468): > 40 µM
- IC50 (HeLa [1]): > 40 µM
- IC50 (K562): > 40 µM

SMILES: Cc1ccc(-c2csc(NC(=O)c3ccncc3)n2)c(C)c1
- IC50 (MDA-MB-231): 1.1 µM
- IC50 (MDA-MB-468): 3.4 µM
- IC50 (HeLa [1]): 1.6 µM
- IC50 (K562): 1.2 µM
- Activity [2]: inactive

SMILES: Cc1ccc(-c2csc(NC(=O)c3nccs3)n2)c(C)c1
- IC50 (MDA-MB-231): 2.9 µM
- IC50 (MDA-MB-468): 6.2 µM
- IC50 (HeLa [1]): 7.4 µM
- IC50 (K562): 10.1 µM

SMILES: Cc1cc(C)c(-c2csc(N)n2)c(C)c1
- IC50 (MDA-MB-231): > 40 µM
- IC50 (MDA-MB-468): > 40 µM
- IC50 (HeLa [1]): > 40 µM
- IC50 (K562): > 40 µM

SMILES: Cc1cc(C)c(-c2csc(NC(=O)c3ccccn3)n2)c(C)c1
- IC50 (MDA-MB-231): 4.1 µM
- IC50 (MDA-MB-468): 2.3 µM
- IC50 (HeLa [1]): 5.2 µM
- IC50 (K562): 4.9 µM

SMILES: COc1ccc(C(=O)/N=c2\scc(-c3c(C)cc(C)cc3C)n2C)c(OC)c1
- IC50 (MDA-MB-231): 22.1 µM
- IC50 (MDA-MB-468): 21 µM
- IC50 (HeLa [1]): 22 µM
- IC50 (K562): 23.7 µM

SMILES: Cc1ccc(-c2csc(NC(=O)c3cccnc3)n2)c(C)c1
- IC50 (MDA-MB-231): 4.1 µM
- IC50 (MDA-MB-468): 5.5 µM
- IC50 (HeLa [1]): 5.8 µM
- IC50 (K562): 8.2 µM

SMILES: Cc1cc(C)c(-c2csc(NC(=O)c3ccc(O)cc3O)n2)c(C)c1
- IC50 (MDA-MB-231): 22.5 µM
- IC50 (MDA-MB-468): 21.3 µM
- IC50 (HeLa [1]): > 40 µM
- IC50 (K562): > 40 µM

SMILES: Cc1cc(C)c(-c2csc(NC(=O)c3ccccc3)n2)c(O)c1
- IC50 (MDA-MB-231): 11.8 µM
- IC50 (MDA-MB-468): > 40 µM
- IC50 (HeLa [1]): 13.1 µM
- IC50 (K562): 11.9 µM

SMILES: Cc1cc(C)c(-c2csc(NC(=O)c3cccnc3)n2)c(C)c1
- IC50 (MDA-MB-231): 3.2 µM
- IC50 (MDA-MB-468): 3 µM
- IC50 (HeLa [1]): 3.6 µM
- IC50 (K562): 3.9 µM

SMILES: Cc1cc(C)c(-c2csc(NC(=O)c3cnccn3)n2)c(C)c1
- IC50 (MDA-MB-231): 3.2 µM
- IC50 (MDA-MB-468): 4.7 µM
- IC50 (HeLa [1]): 5.7 µM
- IC50 (K562): 5.9 µM

SMILES: CCOC(=O)CN(C(=O)c1ccccc1)c1nc(-c2c(C)cc(C)cc2C)cs1
- IC50 (MDA-MB-231): 15.8 µM
- IC50 (MDA-MB-468): 20.2 µM
- IC50 (HeLa [1]): 22.2 µM
- IC50 (K562): 20.2 µM

SMILES: COc1ccccc1C(=O)Nc1nc(-c2c(C)cc(C)cc2C)cs1
- IC50 (MDA-MB-231): > 40 µM
- IC50 (MDA-MB-468): > 40 µM
- IC50 (HeLa [1]): > 40 µM
- IC50 (K562): > 40 µM

SMILES: Cc1ccc(-c2coc(NC(=O)c3ccccc3)n2)c(C)c1
- IC50 (MDA-MB-231): 14.4 µM
- IC50 (MDA-MB-468): 16 µM
- IC50 (HeLa [1]): 18.6 µM
- IC50 (K562): 19.2 µM

SMILES: Cc1cc(C)c(-c2csc(N(C)C(=O)c3ccccc3)n2)c(C)c1
- IC50 (MDA-MB-231): 11.6 µM
- IC50 (MDA-MB-468): 10.8 µM
- IC50 (HeLa [1]): 14.1 µM
- IC50 (K562): 9.2 µM

SMILES: Cc1ccc(-c2csc(NC(=O)c3ccccn3)n2)c(C)c1
- IC50 (MDA-MB-231): 7.5 µM
- IC50 (MDA-MB-468): 6.2 µM
- IC50 (HeLa [1]): 14.5 µM
- IC50 (K562): 13.3 µM

SMILES: Cc1ccc(-c2csc(NS(=O)(=O)c3ccccc3)n2)c(C)c1
- IC50 (MDA-MB-231): > 40 µM
- IC50 (MDA-MB-468): > 40 µM
- IC50 (HeLa [1]): > 40 µM
- IC50 (K562): > 40 µM
- Activity [3]: inactive
- Activity (HeLa [4]): inactive
- Activity (HeLa [5]): 2.9%

SMILES: COc1ccc(C(=O)Nc2nc(-c3c(C)cc(C)cc3C)cs2)c(OC)c1
- IC50 (MDA-MB-231): 9.7 µM
- IC50 (MDA-MB-468): 11.2 µM
- IC50 (HeLa [1]): 13.6 µM
- IC50 (K562): 9.5 µM

SMILES: Cc1ccc(-c2csc(N(C)C(=O)c3ccccc3)n2)c(C)c1
- IC50 (MDA-MB-231): 13.5 µM
- IC50 (MDA-MB-468): 16 µM
- IC50 (HeLa [1]): 20.2 µM
- IC50 (K562): 14.8 µM

SMILES: COc1ccc(C(=O)Nc2nc(-c3c(C)cc(C)cc3C)cs2)c(O)c1
- IC50 (MDA-MB-231): 11.8 µM
- IC50 (MDA-MB-468): 14.4 µM
- IC50 (HeLa [1]): 14.4 µM
- IC50 (K562): 14.8 µM

SMILES: Cc1cc(C)c(-c2csc(NC(=O)c3nccs3)n2)c(C)c1
- IC50 (MDA-MB-231): 4.7 µM
- IC50 (MDA-MB-468): 11.8 µM
- IC50 (HeLa [1]): 11.2 µM
- IC50 (K562): 14.5 µM

SMILES: Cc1ccc(-c2csc(NC(=O)N3CCOCC3)n2)c(C)c1
- IC50 (MDA-MB-231): 5.8 µM
- IC50 (MDA-MB-468): 4 µM
- IC50 (HeLa [1]): 4.7 µM
- IC50 (K562): 4.2 µM

SMILES: COc1ccc(C(=O)N(C)c2nc(-c3c(C)cc(C)cc3C)cs2)c(OC)c1
- IC50 (MDA-MB-231): 10.6 µM
- IC50 (MDA-MB-468): 18.7 µM
- IC50 (HeLa [1]): > 40 µM
- IC50 (K562): 15.5 µM

SMILES: Cc1cc(C)c(-c2csc(NC(=O)c3ccccc3C(F)(F)F)n2)c(C)c1
- IC50 (MDA-MB-231): 5.9 µM
- IC50 (MDA-MB-468): 4.1 µM
- IC50 (HeLa [1]): 10.6 µM
- IC50 (K562): 7.5 µM

SMILES: Cc1ccc(-c2csc(NC(=O)c3cnccn3)n2)c(C)c1
- IC50 (MDA-MB-231): > 25 µM
- IC50 (MDA-MB-468): > 25 µM
- IC50 (HeLa [1]): > 25 µM
- IC50 (K562): > 25 µM

— ChEMBL document CHEMBL1152785, “Synthesis and biological evaluation of a series of novel inhibitor of Nek2/Hec1 analogues” (J Med Chem, 2009)
